Test results from ChEMBL document CHEMBL1811846, “Synthesis and biological activity of naphthyl-substituted (B-ring) benzophenone derivatives as novel non-nucleoside HIV-1 reverse transcriptase inhibitors” (Bioorg Med Chem, 2011).

Experiments:
[1] = test system: Human immunodeficiency virus 1; assay: Antiviral activity against wild-type HIV1 3B infected in human C8166 cells assessed as protection against virus-induced cytopathogenicity after 3 days by measuring syncytia under inverted microscope; assay type: functional, organism-based; conditions: Human immunodeficiency virus 1, 3B, C8166, 72 h
Method in brief: (§1)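 C8166 cells at 4 × 10⁵/mL infected at M.O.I. 0.06 in the presence of serial compound concentrations, with AZT and GW678248 as drug controls. After 3 days of culture, syncytia (multinucleated giant cells) counted under an inverted microscope. EC₅₀ is the concentration blocking syncytium formation by 50%.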

[2] = test system: Human immunodeficiency virus 1; assay: Antiviral activity against HIV1 A17 expressing reverse transcriptase K103N/Y181C double mutant infected in human C8166 cells assessed as protection against virus-induced cytopathogenicity after 3 days by measuring syncytia under inverted microscope; assay type: functional, organism-based; conditions: Human immunodeficiency virus 1, A17, C8166, 72 h
Method in brief: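 C8166 cells (4 × 10⁵/mL) infected with HIV-1 A17 at MOI 0.06 in the presence of various compound concentrations. AZT and GW678248 served as drug controls. After 3 days of culture, syncytia (multinucleated giant cells) were scored under an inverted microscope. EC₅₀ was calculated as the concentration blocking syncytium formation by 50%.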

[3] = Cytotoxicity against human C8166 cells by MTT colorimetric assay; assay type: cell-based
Method in brief: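 Uninfected C8166 cells exposed to compounds; viability read by MTT colorimetric assay at absorbance 570/630 nm. CC₅₀ is the concentration reducing viability by 50%.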

[4] = Selectivity index, ratio of CC50 for human C8166 cells to EC50 for HIV1 3B infected in human C8166 cells; assay type: toxicity, cell-based; conditions: HIV-1 3B infected C8166 cells, read-out: Ratio CC50/EC50
Method in brief: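 Calculated as CC₅₀ (MTT viability of uninfected C8166 cells) divided by EC₅₀ against HIV-1 IIIB (syncytium scoring in C8166 cells, M.O.I. 0.06, 3 days).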

[5] = test system: Human immunodeficiency virus 2; assay: Antiviral activity against HIV-2 ROD infected in human C8166 cells assessed as protection against viral cytopathogenicity after 3 days by measuring syncytia under inverted microscope; assay type: functional, organism-based; conditions: Human immunodeficiency virus 2, ISOLATE ROD, C8166, 72 h; method in brief: as §1

SMILES	EC50 [1] [µM]	EC50 [2] [µM]	CC50 [3] [µM]	selectivity ratio [4]	EC50 [5] [µM]
Cc1cc(S(N)(=O)=O)ccc1NC(=O)COc1ccc2ccccc2c1C(=O)c1ccccc1	0.0527	9.6	33.8	642	–
Cc1cccc(C(=O)c2c(OCC(=O)Nc3ccc(S(N)(=O)=O)cc3C)ccc3ccccc23)c1	0.0135	2.4	40.4	2990	28.3
Cc1cc(S(N)(=O)=O)ccc1NC(=O)COc1ccc2ccccc2c1C(=O)c1cccc(Cl)c1	0.0338	9.5	37.4	1110	34.5
Cc1cc(C)cc(C(=O)c2c(OCC(=O)Nc3ccc(S(N)(=O)=O)cc3C)ccc3ccccc23)c1	0.0078	8.4	39.1	5040	45.4
Cc1ccc(C)c(C(=O)c2c(OCC(=O)Nc3ccc(S(N)(=O)=O)cc3C)ccc3ccccc23)c1	0.0116	7.6	47.5	4090	30.3
Cc1ccc(C(=O)c2c(OCC(=O)Nc3ccc(S(N)(=O)=O)cc3C)ccc3ccccc23)c(C)c1	0.139	7.9	25.5	183	–
Cc1ccc(C(=O)c2c(OCC(=O)Nc3ccc(S(N)(=O)=O)cc3C)ccc3ccccc23)cc1C	0.609	12.3	33	54.2	–
Cc1cc(S(N)(=O)=O)ccc1NC(=O)COc1ccc2ccccc2c1C(=O)c1cc(Cl)cc(Br)c1	0.0271	7.5	36.6	1350	–
Cc1cc(S(N)(=O)=O)ccc1NC(=O)COc1ccc2ccccc2c1C(=O)c1cc(Cl)cc(C#N)c1	0.0048	2.1	49.4	10300	23.6
Cc1cc(S(N)(=O)=O)ccc1NC(=O)COc1ccc2cc(Br)ccc2c1C(=O)c1ccccc1	4.61	25.8	29.2	6.3	27.7
Cc1cccc(C(=O)c2c(OCC(=O)Nc3ccc(S(N)(=O)=O)cc3C)ccc3cc(Br)ccc23)c1	2.3	3.4	6.8	2.9	–
Cc1cc(S(N)(=O)=O)ccc1NC(=O)COc1ccc2cc(Br)ccc2c1C(=O)c1cccc(Cl)c1	1.67	3.9	6.8	4.1	–
Cc1cc(S(N)(=O)=O)ccc1NC(=O)COc1ccc2cc(Br)ccc2c1C(=O)c1cccc(F)c1	9.17	9.7	24.5	2.7	6
Cc1cc(C)cc(C(=O)c2c(OCC(=O)Nc3ccc(S(N)(=O)=O)cc3C)ccc3cc(Br)ccc23)c1	4.42	7.8	31	7	29.8
Cc1ccc(C(=O)c2c(OCC(=O)Nc3ccc(S(N)(=O)=O)cc3C)ccc3cc(Br)ccc23)c(C)c1	23.6	33.1	61.4	2.6	–
Cc1ccc(C)c(C(=O)c2c(OCC(=O)Nc3ccc(S(N)(=O)=O)cc3C)ccc3cc(Br)ccc23)c1	2.64	20.7	14	5.3	–
Cc1ccc(C(=O)c2c(OCC(=O)Nc3ccc(S(N)(=O)=O)cc3C)ccc3cc(Br)ccc23)cc1C	31.9	28.2	85.2	2.7	–
Cc1cc(S(N)(=O)=O)ccc1NC(=O)COc1ccc2cc(Br)ccc2c1C(=O)c1cc(Cl)cc(Br)c1	7.57	10.2	28.5	3.8	11.1
Cc1cccc(C(=O)c2c(OCC(=O)Nc3ccc(S(N)(=O)=O)cc3C)ccc3cc(C#N)ccc23)c1	0.791	10.4	15.2	19.2	–
Cc1cc(S(N)(=O)=O)ccc1NC(=O)COc1ccc2cc(C#N)ccc2c1C(=O)c1cccc(Cl)c1	2.05	20.6	> 374	> 183	–
Cc1ccc(C(=O)c2c(OCC(=O)Nc3ccc(S(N)(=O)=O)cc3C)ccc3cc(C#N)ccc23)cc1C	86.3	97.3	> 379	> 4.4	–
Cc1cc(C)cc(C(=O)c2c(OCC(=O)Nc3ccc(S(N)(=O)=O)cc3C)ccc3cc(C#N)ccc23)c1	1.78	16.3	128	72	–
Cc1cc(S(N)(=O)=O)ccc1NC(=O)COc1ccc(Cl)cc1C(=O)c1cc(Cl)cc(C#N)c1	–	0.0014	> 387	> 563000	2.1
Cc1cn([C@H]2C[C@H](N=[N+]=[N-])[C@@H](CO)O2)c(=O)[nH]c1=O [ZIDOVUDINE]	–	0.023	5400	422000	0.039
